LMP1 NFkB inh: inhibitors of Epstein-Barr LMP1-induced NF-kappaB reporter; AID 504558; inhibition, % at 12.5 µM; 0.69% of 350,000 active; LMP1-induced NF-kappaB luciferase reporter cells, luminescence; in the data active = inhibition above about 41%;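 also: 0% = neutral control wells and 100% = reference inhibitor control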
FN deposition inh: fibronectin deposition inhibition | AH1F fibroblasts, Alexa488-fibronectin deposition fluorescence, overnight | inhibition, % at 12.6 µM | 0.086% of 350,000 active | AID 743247;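 active = mean inhibition across replicates of 30% or more, regardless of how many single replicates reach that level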;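 also: positive control wells lacked labelled fibronectin entirely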
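Assay system: AH1F fibroblasts / Quantity: 10000 cells per well / Medium: DMEM plus 2% serum, read in PBS / Reagent: labelled fibronectin 24 nM / Dosing: single dose, pinned / Times: 1 h cell attachment, overnight exposure to compound and label / Signal: fluorescence, ex 485 nm, em 525 nm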
Shn3 3UTR inh: reduces Shn3 3'UTR luciferase signal in osteoblasts; Clone20 osteoblast Shn3 3'UTR firefly luciferase, 24 h; inhibition, % at 12.5 µM; AID 588674; 0.52% of 360,000 active;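 active = mean inhibition of at least 75% with every replicate also reaching 75%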;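 also: 0% = median of neutral control wells and 100% = pilot-screen positive control compound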
EWS-Fli inh: blocks EWS/Fli oncoprotein-driven transcription; A673 NR0B1-luciferase reporter, viability-normalised; inhibition, % at 12.6 µM; 0.67% of 350,000 active; AID 651661;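 active = mean inhibition of at least 50% after viability correction, with every replicate also passing that limit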;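 also: firefly luciferase signal divided by Alamar Blue viability fluorescence both relative to DMSO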
aSyn UTR inh: 5' untranslated region of α-synuclein, MLPCN primary screen | AID 1813 | 0.82% of 300,000 active | inhibition, % (tested at 7.5 µM) | alpha-synuclein 5'UTR reporter, inhibitor activity; in the data active = inhibition above about 60%;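 also: H4 neuroglioblastoma cells stably carrying SNCA 5'UTR luciferase fusion; 0% = DMSO wells and 100% = positive control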
PAX8 inh HTS: lowers PAX8-driven luciferase in RMG-I cells; RMG-I TPO-luciferase reporter, SteadyGlo, 24 h; inhibition, % at 12.6 µM; 1.2% of 360,000 active; AID 652154;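 active = mean replicate inhibition at least 60% with every replicate also reaching 60%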;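 also: luciferase light reporting Pax8 driven TPO promoter activity; plate controls were median of neutral control wells for no effect and mitoxantrone controls for full effect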
Numbers without * were called inactive; nt = not tested or not shown; ! = repeats disagree. An excerpt weighted towards active compounds, which were near 2.1% of everything screened.

SMILES	LMP1 NFkB inh	FN deposition inh	Shn3 3UTR inh	EWS-Fli inh	aSyn UTR inh	PAX8 inh HTS
CN(C)CC(=O)N1[C@@H]2Cn3c(cccc3=O)[C@H]1[C@@H](C(=O)NCc1ccccc1)[C@@H]2CO	nt	nt	nt	-7.9	nt	nt
N#Cc1ccc(-c2ccc(C3[C@@H]4CN(C(=O)c5ccc6c(c5)OCO6)C[C@H]3N4)cc2)cc1 (stereo partly specified)	nt	-324.8	nt	-7.8	nt	90.9*!
N#C/C(=C/c1ccc(-c2ccccc2)o1)c1nc(-c2cccs2)cs1	-0.2	nt	-13.0	83.0*	nt	17.0
COc1cccc(S(=O)(=O)N2C[C@@H](O)COC[C@@H]3O[C@@H](CC(=O)NCCCN4CCOCC4)CC[C@H]32)c1	nt	-10.2	nt	-1.9	nt	-13.4
CN1c2ccc(-c3ccc(C#N)cc3)cc2[C@@H]2[C@@H](CCN2S(=O)(=O)c2cccc(F)c2)[C@H]1CO	nt	24.7	nt	9.4	nt	11.0
C[C@H](CO)N1C[C@H](C)[C@H](CN(C)Cc2ccc(Oc3ccccc3)cc2)OCc2cnnn2CCCC1=O	nt	14.8	nt	14.3	nt	nt
C[C@@H]1CCCCO[C@@H](CN(C)Cc2ccc(Cl)c(Cl)c2)[C@@H](C)CN([C@H](C)CO)C(=O)c2cc(NC(=O)CCCN(C)C)ccc2O1	nt	nt	nt	-11.2	nt	-9.2
COc1ccc(-n2c(SCC(=O)Nc3cc(C)on3)nc3c(c2=O)SCC3)cc1OC	3.0	-1.8	-5.2	4.1	5.9	4.6
O=C(CNC(=O)c1cccc(F)c1)N/N=C/c1cc(Br)ccc1OC(=O)/C=C/c1ccco1	12.6	18.1	86.9*	16.1	57.5	9.4
CN1/C(=C/C=C/c2n(C)c3cc([N+](=O)[O-])c([N+](=O)[O-])cc3[n+]2C)C(C)(C)c2ccccc21	19.4	8.9	35.8	-75.4	nt	100.0*
C[C@@H]1CN([C@@H](C)CO)C(=O)Cc2cc(NC(=O)Nc3ccc4c(c3)OCO4)ccc2O[C@H]1CN(C)CC1CCCCC1	nt	nt	nt	2.0	nt	82.5*
O=C(CN1C(=O)c2ccccc2S1(=O)=O)c1ccc(OC(F)F)cc1	82.0*	nt	73.7	nt	86.4*	nt
CC1(C)Cc2c(sc(NC(=O)COc3cccc4ccccc34)c2C#N)C(C)(C)N1	-62.9	2.5	13.6	24.1	71.9*	10.8
CC(=O)Nc1cccc(C(=O)/C=C/c2ccc(C)cc2)c1	4.1	6.6	-9.5	12.0	-123.3	74.8*
COC(=O)[C@]12CCCCC=C1N(CCc1ccc(OC)c(OC)c1)C(=O)[C@H](CC(=O)N1CCN(C(=O)c3ccco3)CC1)C2	nt	2.5	nt	-6.1	nt	21.2
O=C(/C=C/c1ccccc1)NCc1ccc2c(c1)OCO2	3.5	-2.6	-1.6	-23.8	-1.4	3.8
CNC(=O)C[C@@H]1CC[C@H]2[C@H](COc3ccc(NC(=O)c4cc(C)on4)cc3C(=O)N2C)O1	nt	-7.5	nt	-3.2	nt	-3.1
C[C@@H]1CCCCO[C@@H](CN(C)Cc2ccc(C(=O)O)cc2)[C@H](C)CN([C@H](C)CO)C(=O)c2cc(NC(=O)Cc3ccccc3)ccc2O1	nt	nt	nt	-4.3	nt	-31.3
O=C(Nc1ccccc1)N1CCc2scc[n+]2-c2ccccc21	5.1	-1.1	8.7	3.7	5.0	111.7*
C=CCOc1c(Cl)cc(CNc2ccc(C)c(Cl)c2)cc1OC	nt	nt	nt	nt	84.6*	nt
COC(=O)c1ccc(CSc2nc3c(c(=O)n2-c2ccc(C)cc2)SCC3)o1	70.4*	-2.9	-1.6	-22.8	14.1	7.6
CC(=O)C1=C(O)C(=O)N(c2ccc(O)cc2)C1c1ccc([N+](=O)[O-])cc1 (stereo unspecified)	-6.2	36.0*	-3.9	-5.8	1.3	12.3
FC(F)(F)c1cccc(CC2CN(Cc3ccccc3)Cc3ccccc3N2c2cc(Cl)cc(Cl)c2)c1 (stereo unspecified)	-5.4	-16.8	14.0	75.8*	nt	41.6
CN(C)C(=O)C[C@H]1CC[C@@H]2[C@H](COC[C@@H](O)CN2C(=O)c2ccncc2)O1	nt	4.1	nt	5.6	nt	-4.1
O=C(Nc1ccccc1)N1C[C@@H]2N[C@H](C1)C2c1ccc(-c2cccnc2)cc1 (stereo partly specified)	nt	0.5	nt	6.1	nt	13.8
SMILES	LMP1 NFkB inh	FN deposition inh	Shn3 3UTR inh	EWS-Fli inh	aSyn UTR inh	PAX8 inh HTS
C[C@H](CO)N1C[C@H](C)[C@H](CN(C)S(=O)(=O)c2ccccc2)Oc2c(NC(=O)c3nc4ccccc4s3)cccc2C1=O	nt	nt	nt	1.5	nt	16.2
CN(C)c1ccc2c(c1)OC(N)=C(C#N)C2c1cccc(F)c1 (stereo unspecified)	-8.7	nt	18.7	nt	68.0*	nt
COc1cc(/C=C2/SC(=S)N(Cc3ccccc3)C2=O)ccc1OCC(=O)O	46.9*	12.7	4.6	15.5	0.7	37.9
COc1ccc2nc(C)cc(Nc3ccc(N4CCOCC4)cc3)c2c1	-3.8	nt	8.0	nt	-20.8	nt
C[C@H]1CN([C@@H](C)CO)S(=O)(=O)c2ccc(C#CC3CCCC3)cc2O[C@@H]1CN(C)Cc1cncnc1	nt	-15.8	nt	32.4	nt	3.1
N#Cc1c(NC(=O)CSc2nc(N)cc(=O)[nH]2)sc2c1CCCCCC2	3.1	nt	58.5	10.5	14.5	nt
COC(=O)C[C@@H]1CC[C@@H]2[C@H](COc3ccc(NC(=O)Nc4ccccc4C)cc3C(=O)N2C)O1	nt	-11.4	nt	-7.6	nt	7.7
C[C@H]1CN([C@@H](C)CO)C(=O)CCCn2nncc2CO[C@@H]1CN(C)S(=O)(=O)c1ccccc1F	nt	2.3	nt	-4.6	nt	2.9
Cc1ccsc1/C=N/NC(=O)c1ccc2c(c1)OCCO2	59.5*	17.5	-19.9	-109.2	16.7	-8.3
Nc1c(C(=O)NCc2ccco2)nnn1Cc1ccccc1	-5.4	30.2*	-7.5	nt	12.7	-8.4
C[C@H]1CCCCO[C@@H](CN(C)C(=O)NC2CCCCC2)[C@@H](C)CN([C@@H](C)CO)C(=O)c2cc(NC(=O)Nc3ccc(C(F)(F)F)cc3)ccc2O1	nt	nt	nt	3.3	nt	87.9*
C[C@@H]1CCCCO[C@@H](CN(C)S(C)(=O)=O)[C@@H](C)CN([C@H](C)CO)C(=O)c2cc(NC(=O)c3ccncc3)ccc2O1	nt	nt	nt	nt	nt	-9.2
CCN(CC)CCCNc1ncnc2scc(-c3ccc(F)cc3)c12	-3.6	-8.1	-5.3	10.1	-33.0	10.2
COc1ccc(NC(=O)Nc2ccc3c(c2)[C@H]2C[C@H](CC(=O)N4CCc5ccccc5C4)O[C@H](CO)[C@H]2O3)cc1	nt	-11.0	nt	26.1	nt	39.7
Cc1noc(C)c1S(=O)(=O)Nc1ccc2c(c1)CC(=O)N([C@H](C)CO)C[C@H](C)[C@H](CN(C)S(=O)(=O)c1ccccc1)O2	nt	nt	nt	-6.3	nt	-1.8
C[C@H]1CN([C@@H](C)CO)S(=O)(=O)c2ccc(C#CC3CCCC3)cc2O[C@H]1CN(C)Cc1cncnc1	nt	-1.2	nt	52.4*	nt	-11.3
CCOC(=O)NC1CCc2cc(OC)c(OC)c(OC)c2-c2ccc(OC)c(=O)cc21 (stereo unspecified)	-3.3	-9.3	-26.1	47.5	nt	73.4*
